Measurements as given in ChEMBL document CHEMBL1150419, “Structure-activity relationships of a peptide inhibitor of the human FcRn:human IgG interaction” (Bioorg Med Chem, 2008).
Bridge positions count the residues as written; N and C are the ends. Peptide text beside a SMILES is read from it.

Assays:
[1] = biological target: T1, IgG receptor FcRn large subunit p51 (Homo sapiens, UniProt P55899); test: Inhibition of human IgG binding to soluble human FcRn by ELISA
Method in brief: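 Biotinylated soluble human FcRn immobilized on neutravidin plates, incubated with hIgG (3 nM, constant) and peptide at varying concentrations for 2 h at 37 °C. After washing, bound hIgG detected with peroxidase-conjugated hIgG-specific Fab fragments.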

[2] = biological target: T1, IgG receptor FcRn large subunit p51; test: Binding affinity to human FcRn at pH 6 by surface plasmon resonance assay
Method in brief: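 Soluble human FcRn coupled to the dextran surface of a CM5 chip; peptide dilutions flowed over the chip. The equilibrium response at each dilution was plotted against concentration and fitted to a steady-state affinity model to give Kd.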

[3] = biological target: T1, IgG receptor FcRn large subunit p51; test: Binding affinity to human FcRn at pH 7.4 by surface plasmon resonance assay
Method in brief: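 Soluble human FcRn coupled to the dextran surface of a CM5 chip; peptide dilutions flowed over the chip. Equilibrium response at each dilution plotted against concentration, and Kd fitted with a steady-state affinity model.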

[4] = Stability in presence of subtilisin assessed as intact peptide after 1 hr; format: ADME; details: subtilisin (protease solution); read-out: Stability
Method in brief: (§1)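 Peptide dissolved in PBS at 0.3 mg/mL and treated with a 470-fold molar excess of Subtilisin Carlsberg. The fraction of intact peptide remaining was recorded.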

[5] = Stability in presence of subtilisin assessed as intact peptide after 18 hrs; format: ADME; details: subtilisin (protease solution); read-out: Stability; method in brief: as §1

T1 sequence (P55899 whole entry, the tested form may be a part): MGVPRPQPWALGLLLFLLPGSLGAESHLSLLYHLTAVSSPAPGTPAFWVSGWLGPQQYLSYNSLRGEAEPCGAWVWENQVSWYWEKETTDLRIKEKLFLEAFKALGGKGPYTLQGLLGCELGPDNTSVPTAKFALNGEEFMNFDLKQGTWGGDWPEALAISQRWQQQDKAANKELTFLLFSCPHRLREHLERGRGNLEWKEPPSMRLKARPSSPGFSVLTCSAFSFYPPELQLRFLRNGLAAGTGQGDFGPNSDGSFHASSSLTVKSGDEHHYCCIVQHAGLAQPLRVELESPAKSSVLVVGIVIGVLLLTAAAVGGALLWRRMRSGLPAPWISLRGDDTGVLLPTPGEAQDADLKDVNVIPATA

SMILES: CC[C@H](C)[C@@H]1NC(=O)CNC(=O)[C@H](CC(=O)O)NC(=O)[C@H]([C@@H](C)CC)NC(=O)[C@H](Cc2cnc[nH]2)NC(=O)CNC(=O)[C@H](CCC(=O)O)NC(=O)[C@H]([C@@H](C)CC)NC(=O)[C@@H](NC(=O)[C@H](Cc2ccc(O)cc2)NC(=O)[C@H](CO)NC(=O)[C@@H]2CCCN2)CSSC[C@@H](C(=O)N[C@@H](Cc2ccccc2)C(=O)N[C@@H](CC(N)=O)C(=O)N[C@@H](C)C(=O)O)NC(=O)[C@H](Cc2ccc(O)cc2)NC1=O (H-PSYCIEGHIDGIYCFNA-OH; disulfide 4-14)
- IC50 [1]: 49 µM
- Kd [2]: 8.8 µM
- Kd [3]: 76 µM

SMILES: CC(C)C[C@@H](C(=O)N[C@@H](Cc1ccc(O)cc1)C(=O)N1CCC[C@H]1C(=O)N[C@@H](CS)C(=O)O)N(C)C(=O)CN(C)C(=O)CNC(=O)[C@H](Cc1ccccc1)NC(=O)[C@H](CCCN)NC(=O)CNC(=O)[C@@H](NC(=O)[C@@H](NC(=O)[C@H](Cc1ccccc1)NC(=O)[C@@H](N)CCCNC(=N)N)C(C)(C)S)[C@@H](C)O
- IC50 [1]: 12 µM
- Kd [2]: 1.3 µM
- Kd [3]: 1.2 µM

SMILES: CC(C)C[C@@H](C(=O)N[C@@H](Cc1ccc(O)cc1)C(=O)N1CCC[C@H]1C(=O)N[C@@H](CS)C(=O)O)N(C)C(=O)CN(C)C(=O)CNC(=O)[C@H](Cc1ccccc1)NC(=O)[C@H](Cc1cccnc1)NC(=O)CNC(=O)[C@@H](NC(=O)[C@@H](NC(=O)[C@H](Cc1ccccc1)NC(=O)[C@@H](N)CCCNC(=N)N)C(C)(C)S)[C@@H](C)O
- Kd [2]: 0.064 µM
- Kd [3]: 0.26 µM

SMILES: CC[C@H](C)[C@@H]1NC(=O)CNC(=O)CNC(=O)[C@H](Cc2ccccc2)NC(=O)[C@H](Cc2cnc[nH]2)NC(=O)CNC(=O)[C@H]([C@@H](C)O)NC(=O)[C@H](C(C)C)NC(=O)[C@@H](NC(=O)CNC(=O)CNC(=O)CN)CSSC[C@@H](C(=O)N[C@@H](CC(N)=O)C(=O)N[C@@H](Cc2ccc(O)cc2)C(=O)N[C@@H](CCC(N)=O)C(=O)O)NC(=O)[C@H](Cc2ccc(O)cc2)NC1=O (H-GGGCVTGHFGGIYCNYQ-OH; disulfide 4-14)
- IC50 [1]: 33 µM
- Kd [2]: 5.2 µM
- Kd [3]: 35 µM

SMILES: CC(C)C[C@@H](C(=O)N[C@@H](Cc1ccc(O)cc1)C(=O)N1CCC[C@H]1C(=O)N[C@@H](CS)C(=O)O)N(C)C(=O)CN(C)C(=O)CNC(=O)[C@H](Cc1ccccc1)NC(=O)[C@H](Cc1ccc(N=C(N)N)cc1)NC(=O)CNC(=O)[C@@H](NC(=O)[C@@H](NC(=O)[C@H](Cc1ccccc1)NC(=O)[C@@H](N)CCCN=C(N)N)C(C)(C)S)[C@@H](C)O
- Kd [2]: 0.074 µM
- Kd [3]: 0.073 µM

SMILES: CC(C)C[C@@H]1NC(=O)CNC(=O)CNC(=O)[C@H](Cc2ccccc2)NC(=O)[C@H](Cc2cnc[nH]2)NC(=O)CNC(=O)[C@H]([C@@H](C)O)NC(=O)[C@@H](NC(=O)[C@H](Cc2ccccc2)NC(=O)[C@H](CCCN=C(N)N)NC(=O)[C@@H](N)CCC(N)=O)CSSC[C@@H](C(=O)N[C@@H](CC(N)=O)C(=O)NCC(=O)N2CCC[C@H]2C(=O)O)NC(=O)[C@@H]2CCCN2C(=O)[C@H](Cc2ccc(O)cc2)NC1=O
- IC50 [1]: 36 µM
- Kd [2]: 5.7 µM
- Kd [3]: 45 µM

SMILES: CC(C)C[C@@H](C(=O)N[C@@H](Cc1ccc(O)cc1)C(=O)N1CCC[C@H]1C(=O)N[C@@H](CS)C(=O)O)N(C)C(=O)CN(C)C(=O)CNC(=O)[C@H](Cc1ccccc1)NC(=O)[C@H](Cc1ccc(N)cc1)NC(=O)CNC(=O)[C@@H](NC(=O)[C@@H](NC(=O)[C@H](Cc1ccccc1)NC(=O)[C@@H](N)CCCNC(=N)N)C(C)(C)S)[C@@H](C)O
- IC50 [1]: 4.6 µM
- Kd [3]: 1.1 µM

SMILES: C[C@@H](O)[C@H](NC(=O)[C@@H](NC(=O)[C@H](Cc1ccccc1)NC(=O)[C@H](CCCN=C(N)N)NC(=O)[C@@H](N)CCC(N)=O)C(C)(C)S)C(=O)NCC(=O)N[C@@H](Cc1cnc[nH]1)C(=O)N[C@@H](Cc1ccccc1)C(=O)N[C@H](Cc1ccccc1)C(=O)NCC(=O)N1CCC[C@H]1C(=O)N[C@@H](Cc1ccc(O)cc1)C(=O)N1CCC[C@H]1C(=O)N[C@@H](CS)C(=O)N[C@@H](CC(N)=O)C(=O)NCC(=O)N1CCC[C@H]1C(=O)O
- IC50 [1]: 39 µM
- Kd [2]: 18.3 µM
- remaining at 1 h [4]: 5%
- remaining at 18 h [5]: 0%

SMILES: CC(C)C[C@@H](C(=O)N[C@@H](Cc1ccc(O)cc1)C(=O)N1CCC[C@H]1C(=O)N[C@@H](CS)C(=O)O)N(C)C(=O)CN(C)C(=O)CNC(=O)[C@H](Cc1ccccc1)NC(=O)[C@H](CCCNC(=N)N)NC(=O)CNC(=O)[C@@H](NC(=O)[C@@H](NC(=O)[C@H](Cc1ccccc1)NC(=O)[C@@H](N)CCCNC(=N)N)C(C)(C)S)[C@@H](C)O
- IC50 [1]: 5.5 µM
- Kd [2]: 0.5 µM
- Kd [3]: 0.5 µM

SMILES: CC(C)C[C@@H](C(=O)N[C@@H](Cc1ccc(O)cc1)C(=O)N1CCC[C@H]1C(=O)N[C@@H](CS)C(=O)O)N(C)C(=O)CN(C)C(=O)CNC(=O)[C@H](Cc1ccccc1)NC(=O)[C@H](Cc1ccncc1)NC(=O)CNC(=O)[C@@H](NC(=O)[C@@H](NC(=O)[C@H](Cc1ccccc1)NC(=O)[C@@H](N)CCCNC(=N)N)C(C)(C)S)[C@@H](C)O
- IC50 [1]: 1.3 µM
- Kd [2]: 0.067 µM
- Kd [3]: 0.28 µM

SMILES: CC(C)C[C@@H](C(=O)N[C@@H](Cc1ccc(O)cc1)C(=O)N1CCC[C@H]1C(=O)N[C@@H](CS)C(=O)O)N(C)C(=O)CNC(=O)[C@@H](C)NC(=O)[C@H](Cc1ccccc1)NC(=O)[C@H](Cc1cnc[nH]1)NC(=O)CNC(=O)[C@@H](C)N(C)C(=O)[C@@H](NC(=O)[C@H](Cc1ccccc1)NC(=O)[C@@H](N)CCCNC(=N)N)C(C)(C)S
- IC50 [1]: 8 µM
- remaining at 1 h [4]: 100%
- remaining at 18 h [5]: 95%

SMILES: CC(C)C[C@@H](C(=O)N[C@@H](Cc1ccc(O)cc1)C(=O)N1CCC[C@H]1C(=O)N[C@@H](CS)C(=O)O)N(C)C(=O)CN(C)C(=O)CNC(=O)[C@H](Cc1ccccc1)NC(=O)[C@H](CCCCN)NC(=O)CNC(=O)[C@@H](NC(=O)[C@@H](NC(=O)[C@H](Cc1ccccc1)NC(=O)[C@@H](N)CCCN=C(N)N)C(C)(C)S)[C@@H](C)O
- IC50 [1]: 40 µM
- Kd [2]: 1.3 µM
- Kd [3]: 1.1 µM

SMILES: CC[C@H](C)[C@H](NC(=O)[C@@H](NC(=O)[C@@H](N)CCCCN)[C@@H](C)CC)C(=O)N[C@H]1CSSC[C@@H](C(=O)N[C@@H](CCC(N)=O)C(=O)NCC(=O)N[C@@H](CCCCN)C(=O)O)NC(=O)[C@H](Cc2ccc(O)cc2)NC(=O)[C@H](CCSC)NC(=O)CNC(=O)CNC(=O)[C@H](Cc2ccccc2)NC(=O)[C@H](Cc2cnc[nH]2)NC(=O)CNC(=O)[C@@H]2CCCN2C(=O)[C@H](CO)NC1=O (H-KIICSPGHFGGMYCQGK-OH; disulfide 4-14)
- IC50 [1]: 64 µM
- Kd [2]: 22 µM
- Kd [3]: 78 µM

SMILES: CC(C)C[C@H](NC(=O)[C@@H]1CCCN1C(=O)[C@H]1CCCN1C(=O)[C@H](Cc1ccccc1)NC(=O)[C@H](Cc1cnc[nH]1)NC(=O)CNC(=O)[C@@H](NC(=O)[C@@H](NC(=O)[C@H](Cc1ccccc1)NC(=O)[C@H](CCCN=C(N)N)NC(=O)[C@@H](N)CCC(N)=O)C(C)(C)S)[C@@H](C)O)C(=O)N[C@@H](Cc1ccc(O)cc1)C(=O)N1CCC[C@H]1C(=O)N[C@@H](CS)C(=O)N[C@@H](CC(N)=O)C(=O)NCC(=O)N1CCC[C@H]1C(=O)O
- IC50 [1]: > 250 µM
- Kd [2]: > 100 µM

SMILES: CC(C)C[C@H](NC(=O)CN1CCC[C@@H](NC(=O)[C@H](Cc2ccccc2)NC(=O)[C@H](Cc2cnc[nH]2)NC(=O)CNC(=O)[C@@H](NC(=O)[C@@H](NC(=O)[C@H](Cc2ccccc2)NC(=O)[C@@H](N)CCCNC(=N)N)C(C)(C)S)[C@@H](C)O)C1=O)C(=O)N[C@@H](Cc1ccc(O)cc1)C(=O)N1CCC[C@H]1C(=O)N[C@@H](CS)C(=O)O
- IC50 [1]: 0.66 µM
- Kd [2]: 0.16 µM

SMILES: CC(C)C[C@@H](C(=O)N[C@@H](Cc1ccc(O)cc1)C(=O)N1CCC[C@H]1C(=O)N[C@@H](CS)C(=O)O)N(C)C(=O)CN(C)C(=O)CNC(=O)[C@H](Cc1ccccc1)NC(=O)[C@H](CC1CCNCC1)NC(=O)CNC(=O)[C@@H](NC(=O)[C@@H](NC(=O)[C@H](Cc1ccccc1)NC(=O)[C@@H](N)CCCNC(=N)N)C(C)(C)S)[C@@H](C)O
- IC50 [1]: 85 µM
- Kd [2]: 5.2 µM
- Kd [3]: 6.4 µM

SMILES: CC(C)C[C@@H](C(=O)N[C@@H](Cc1ccc(O)cc1)C(=O)N1CCC[C@H]1C(=O)N[C@@H](CS)C(=O)O)N(C)C(=O)CN(C)C(=O)CNC(=O)[C@H](Cc1ccccc1)NC(=O)[C@H](Cc1ccsc1)NC(=O)CNC(=O)[C@@H](NC(=O)[C@@H](NC(=O)[C@H](Cc1ccccc1)NC(=O)[C@@H](N)CCCN=C(N)N)C(C)(C)S)[C@@H](C)O
- IC50 [1]: 45 µM
- Kd [2]: 2 µM
- Kd [3]: 3 µM

SMILES: CC(C)C[C@H](NC(=O)CNC(=O)CNC(=O)[C@H](Cc1ccccc1)NC(=O)[C@H](Cc1cnc[nH]1)NC(=O)CNC(=O)[C@@H](NC(=O)[C@@H](NC(=O)[C@H](Cc1ccccc1)NC(=O)[C@H](CCCNC(=N)N)NC(=O)[C@@H](N)CCC(N)=O)C(C)(C)S)[C@@H](C)O)C(=O)N[C@@H](Cc1ccc(O)cc1)C(=O)N1CCC[C@H]1C(=O)N[C@@H](CS)C(=O)N[C@@H](CC(N)=O)C(=O)NCC(=O)N1CCC[C@H]1C(=O)O
- IC50 [1]: 2 µM
- Kd [2]: 0.25 µM
- remaining at 1 h [4]: 5%
- remaining at 18 h [5]: 0%

SMILES: CC(C)C[C@H](NC(=O)[C@@H](CCCN=C(N)N)NC(=O)CNC(=O)[C@H](Cc1ccccc1)NC(=O)[C@H](Cc1cnc[nH]1)NC(=O)CNC(=O)[C@@H](NC(=O)[C@@H](NC(=O)[C@H](Cc1ccccc1)NC(=O)[C@H](CCCN=C(N)N)NC(=O)[C@@H](N)CCC(N)=O)C(C)(C)S)[C@@H](C)O)C(=O)N[C@@H](Cc1ccc(O)cc1)C(=O)N1CCC[C@H]1C(=O)N[C@@H](CS)C(=O)N[C@@H](CC(N)=O)C(=O)NCC(=O)N1CCC[C@H]1C(=O)O
- IC50 [1]: 8.1 µM
- Kd [2]: 0.83 µM
